Bioassay records from PubChem BioAssay.
Ecoli rRNA inh: reduced GFP signal of wild-type E. coli, primary screen, bacterial rRNA inhibitor project, GFP/RFP fluorescence, OD600, single point; E. coli WT GFP vs humanized-ribosome RFP mutants, 24 h; hits give low values; DMSO median 0, no signal -100; GFP signal change (wild-type ribosome), % (test concentration not listed); 1.6% of 350,000 active;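 active = significant combined selectivity score with lowered wild-type GFP, culture density cut under 30%, mutant RFP and density less affected; inactive = any of these conditions unmet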
ERAP1 HTS inh: human ERAP1 aminopeptidase inhibitors, primary screen, biochemical, single point, plate reader | Endoplasmic reticulum aminopeptidase 1 (Homo sapiens), Q9NZ08 | recombinant ERAP1, Leu-AMC fluorescence, 60 min | inhibition, % at 10.7 µM | 0.15% of 340,000 active | AID 652197, 2013;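 active = mean replicate inhibition of at least 30%, or all replicates individually reaching that 30% level; inactive = mean below 30% and not every replicate reaching it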;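 also: 0% = neutral control wells and 100% = L-leucinethiol positive control wells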
S100A4 inh HTS: inhibitors of S100A4-myosin IIA peptide binding, primary screen, biochemical, fluorescence polarization, TAMRA-MyoIIA peptide. Protein S100-A4 (Homo sapiens), P26447. inhibition, % at 10.7 µM. 0.14% of 360,000 active;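 active = mean inhibition of at least 70% across replicates, with every replicate also reaching that level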
Target sequence (P26447 whole entry, looked up): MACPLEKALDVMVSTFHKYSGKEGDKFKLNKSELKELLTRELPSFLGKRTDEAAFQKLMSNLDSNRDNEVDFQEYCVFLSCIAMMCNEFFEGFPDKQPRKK
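Assay system: human S100A4 monomer with TAMRA-labelled myosin IIA peptide / Buffer or medium: Calcium-containing HEPES buffer, pH 7.2 / Reagent: TAMRA-labelled myosin IIA heavy-chain peptide probe, 5 nM / Compound: one dose per compound / Timing: polarization read 5 min after assay mix addition, stable 5–60 min / Benchmarks: neutral control DMSO, positive control TFP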
E-sel inducer: E-selectin induction in HUVECs, primary screen, imaging, HUVEC, immunofluorescence imaging, single point | normalized: neutral wells 0, TNF-alpha wells 100 | activation, % at 7.58 µM | 0.37% of 260,000 active | AID 686992, 2013;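 active = mean E-selectin-positive cell signal at least 10% of the positive control, reached in at least 60% of replicates, without over 20% cell loss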
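System: HUVEC, human umbilical vein endothelial cells; quantity: 3,000 cells/well; buffer or medium: EGM-2 medium, gelatin-coated wells; dosing: single-point compound dose; detection: immunofluorescence imaging; evaluation: % PE-positive cells; benchmarks: TNF-alpha, DMSO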
SIRT5 block: SIRT5 desuccinylase inhibitors, primary screen, biochemical, fluorescence imaging, single point, set 5 | NAD-dependent protein deacylase sirtuin-5, mitochondrial (Homo sapiens), Q9NXA8 | Purified SirT5, succinyl-peptide AMC, trypsin-coupled fluorescence | inhibition, % at 15 µM | 1.1% of 330,000 active | AID 652115, 2013; in the data active = inhibition above about 15%
Target sequence (Q9NXA8 whole entry, looked up): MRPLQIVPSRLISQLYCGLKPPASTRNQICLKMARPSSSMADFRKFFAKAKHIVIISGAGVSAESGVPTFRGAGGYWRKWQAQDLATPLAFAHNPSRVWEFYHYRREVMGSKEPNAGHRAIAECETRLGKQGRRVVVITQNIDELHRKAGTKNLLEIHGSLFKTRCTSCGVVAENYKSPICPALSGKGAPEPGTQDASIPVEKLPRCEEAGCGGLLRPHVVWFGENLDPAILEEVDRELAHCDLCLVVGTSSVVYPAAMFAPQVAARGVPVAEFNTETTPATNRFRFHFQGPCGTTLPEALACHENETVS
MLL AF4-AF9 inh: inhibitors of AF4 peptide binding to AF9, primary screen, biochemical, AlphaScreen, biotin-AF4 peptide, FLAG-AF9, single point | Protein AF-9 (Homo sapiens), P42568 | inhibition, % at 10 µM | 0.47% of 350,000 active | AID 651704, 2012;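 active = every replicate reaching a set inhibition limit, whatever the replicate mean, cut at about 25% in these data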;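 also: 0% = plate neutral control median and 100% = total signal loss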
* = called active by the depositor; . = no result shown. Compounds with a hit are over-represented: about 3.4% of the library has one in this group of screens.

SMILES | Ecoli rRNA inh | ERAP1 HTS inh | S100A4 inh HTS | E-sel inducer | SIRT5 block | MLL AF4-AF9 inh
S=C1NC2(CCCCC2)Cc2ccccc21 | . | . | . | 3 | . | .
COc1ccccc1NC(=S)NNC(=O)c1ccncc1 | 7 | 0 | -9 | . | -2 | 0
Cc1ccc(S(=O)(=O)N[C@H]2C=C[C@H](CC(=O)O)O[C@@H]2CO)cc1 | 0 | 4 | 122* | 0 | 7 | 0
O=C(C[C@@H]1C[C@@H]2c3cc(NC(=O)CC4CC4)ccc3O[C@@H]2[C@@H](CO)O1)NCc1cc(F)ccc1F | 4 | -3 | 2 | 0 | -2 | 1
COc1ccc(-c2ccc3c(c2)[C@H]2[C@H](CCN2C(=O)NC2CCCC2)[C@H](CO)N3C)cc1 | -13 | 2 | 19 | 1 | -7 | 26*
CCCC#Cc1ccc2c(c1)O[C@H](CN(C)Cc1ccccc1)[C@@H](C)CN([C@H](C)CO)S2(=O)=O | -2 | . | -4 | 0 | 20* | 1
CO[C@@H](CN(C)C(=O)c1ccccc1F)[C@H](C)CN([C@H](C)CO)S(=O)(=O)c1ccc(C)cc1 | 0 | 1 | 3 | 0 | -5 | -2
C[C@H](CO)N1C[C@H](C)[C@H](CN(C)CC2CC2)Oc2cc(/C=C/c3ccccc3)ccc2S1(=O)=O | . | 1 | -23 | -1 | -1 | 26*
O=C(Nc1nc2c(Cl)ccc(Cl)c2s1)C1CC1 | -4 | 4 | -2 | 1 | 2 | -9
N#C[C@@H]1[C@H](c2ccc(-c3cccc(F)c3)cc2)[C@H](CO)N1C(=O)NC1CCCCC1 | 0 | . | -4 | 0 | 0 | .
CCOC(=O)CCSc1nc(C)c2cc(C)ccc2n1 | -13 | -2 | -2 | . | -3 | -3
C[C@@H]1CN([C@H](C)CO)C(=O)c2c(c3ccccc3n2C)-c2ccccc2CO[C@@H]1CN(C)Cc1ccc2c(c1)OCCN2C | 0 | -2 | 6 | 0 | 16* | 50*
CCCn1nnnc1NCc1ccc(Cl)cc1Cl | -29* | 6 | -1 | 1 | -4 | -1
Cc1c(CC(=O)O)c(=O)oc2c(C)c3occ(-c4ccc(F)cc4)c3cc12 | -25 | 2 | 0 | . | -1 | -2
C[C@H]1CCCCO[C@H](CN(C)C(=O)C2CCCCC2)[C@@H](C)CN([C@@H](C)CO)C(=O)c2cc(NC(=O)Nc3ccc(F)cc3)ccc2O1 | -5 | 3 | 8 | 1 | 7 | 6
C#CCOCCOCCOCCNc1nc(N2CCN(C(=O)[C@H](CCCCN)n3cc([C@@H](N)[C@H](C)CC)nn3)CC2)nc(N2CCN(C(=O)[C@H](CCC(=O)O)n3cc([C@@H](N)CCCCN)nn3)CC2)n1 | 11 | 0 | 3 | 0 | -4 | 34*
CN(C)CCCN1c2ccc(O)cc2Sc2ccc(Cl)cc21 | . | 3 | 3 | 0 | . | 51*
